Assay outcomes: PubChem BioAssay, several laboratories
Most compounds without a hit are left out; they make up all but 2.9% or so of the library.
SF-1 act = activates the human nuclear receptor SF-1; Q13285; CHO-K1 Gal4-SF-1 LBD luciferase reporter; % increase over DMSO SF-1-specific signal; activation, % at 10 µM; 65,000 tested, 1.9% active; AID 522;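 active = activation above the mean activation of all tested compounds plus 3 SD, cut at about 50% in these data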
Target sequence (Q13285 whole entry, looked up, the tested form may be a part): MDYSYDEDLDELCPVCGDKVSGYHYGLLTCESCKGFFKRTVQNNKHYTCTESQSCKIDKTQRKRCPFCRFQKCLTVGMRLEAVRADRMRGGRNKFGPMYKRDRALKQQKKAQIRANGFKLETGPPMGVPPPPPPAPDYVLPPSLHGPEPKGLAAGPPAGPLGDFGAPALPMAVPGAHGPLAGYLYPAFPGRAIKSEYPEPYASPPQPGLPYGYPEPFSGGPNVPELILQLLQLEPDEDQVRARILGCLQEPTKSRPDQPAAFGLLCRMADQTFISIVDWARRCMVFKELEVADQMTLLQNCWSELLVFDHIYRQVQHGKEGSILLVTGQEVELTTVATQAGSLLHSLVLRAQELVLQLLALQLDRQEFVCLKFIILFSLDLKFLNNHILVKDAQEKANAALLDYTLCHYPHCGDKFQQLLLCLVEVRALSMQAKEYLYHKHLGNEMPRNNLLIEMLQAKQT
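Compound – one dose, 10 µM compound, 1% DMSO · Test system – transient Gal4-SF-1 LBD reporter, CHO-K1 · Input – 4,000 cells in each well · Read-out basis – percent activation relative to DMSO median and mock-transfected background · Replicates – single measurement per compound · Technique – steady-glow luciferase luminescence, read after 15 min reagent incubation · Timing – 20 h compound treatment, 37 °C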
RORa activator = activates the human nuclear receptor RORA; 65,000 tested, 1.5% active; AID 560; P35398; activation, % at 10 µM; CHO-K1 Gal4-RORA LBD luciferase reporter, luminescence; percent increase over mock-subtracted basal signal;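 active = activation above the mean of all tested compounds plus 3 SD, cut at about 49% in these data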;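 note: 0% = DMSO-treated RORA cells and 100% = added signal equal to DMSO minus mock-transfected cells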
HEK293 NFkB inh = lowers PMA/ionomycin-induced NF-kB signal in HEK293 cells; HEK-293 NF-kB luciferase reporter, luminescence; inhibition, % at 3 µM; 62,000 tested, 0.21% active; AID 465;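 active = inhibition above the mean of all tested compounds plus 3 SD, cut at about 40% in these data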;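 note: 0% = stimulated DMSO wells and 100% = 10 µM reference inhibitor 5653914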
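System: NF-kB luciferase reporter HEK-293 cells | Replication: Single test | Control set: DMSO vs reference inhibitor | Evaluation: % inhibition | Schedule: 1 h pretreatment, 16 h stimulation, 37 °C | Probe or stimulus: PMA with ionomycin | Compound dosing: One dose, 3 µM | Detection: Luciferase luminescence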
MT1-MMP txn act = MT1-MMP promoter transcription activation; HT1080 MT1-MMP promoter luciferase reporter, luminescence, overnight; active compounds read high; activation factor at 10 µM; 86,000 tested, 0.16% active;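 active = activation factor of at least 2 for MT1-MMP transcription at 10 µM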
Jurkat viability = cytotoxic compounds reducing Jurkat cell viability; Jurkat E6.1 viability, ATP luminescence, 48 h; inhibition, % at 4 µM; 56,000 tested, 1.2% active;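 active = inhibition above the mean inhibition of all tested compounds plus 3 SD, cut at about 28% in these data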
* hit, by the source's call; · = no result shown.

SMILES	SF-1 act	RORa activator	HEK293 NFkB inh	MT1-MMP txn act	Jurkat viability
COc1ccccc1N1CCN(C(=O)c2c(-c3ccccc3)noc2C)CC1	28	34	22	0.7	88*
Cc1ccc(-c2cc(-c3cccc(F)c3)n[nH]2)c(O)c1	53*	68*	-31	1.8	-1
NC(=O)c1oc2ccccc2c1NC(=O)c1nc2ccccc2s1	64*	83*	-12	1.5	10
CC(=O)Nc1ccc2c(c1)C(=O)N(c1ccc(C)cc1)C2=O	·	·	·	0.8	·
O=C(c1ccco1)N1CCn2c1nc1ccccc12	41	62*	2	1.7	8
Cc1cccc(Cn2c(SCC(=O)Nc3ccccc3)nc3c2c(=O)[nH]c(=O)n3C)c1	9	-10	7	1.1	4
CC1CCC2(CC1)NC(=O)c1ccccc1O2 (centres undefined)	-11	3	4	1	-5
COc1ccc(C2NC(=O)NC3=C2CCc2ccccc23)cc1 (centres undefined)	41	24	0	1.1	72*
Cc1noc(/C=C/N(C)C)c1S(=O)(=O)N1CCCC(C(=O)NC(C)c2ccccc2)C1 (centres undefined)	5	8	18	1	8
N#Cc1nc(COc2ccccc2Cl)oc1N1CCCCCC1	-18	17	25	1.1	7
O=S(=O)(CCSc1ccccn1)c1nc2ccccc2s1	9	2	24	0.9	50*
COc1cc(NC(=O)c2cc3sccc3n2C)cc(OC)c1	106*	61*	-12	2.1*	-2
Cc1cc(C)cc(-n2c(C)cc(C(=O)CSc3nnnn3C)c2C)c1	·	·	·	1.3	·
CCCCn1c(=O)[nH]c(=O)c2c1nc(COC(=O)c1c(C)noc1C)n2CCC	17	16	13	1.2	-2
Cc1nn(C)cc1/C=C/C(=O)c1cccs1	·	·	·	2.5*	·
CC(=O)c1cnc2c(-c3ccc(Cl)cc3)cnn2c1C	·	·	·	2.1*	·
O=C(Nc1c(Cl)cc(Cl)cc1-c1nc2ccccc2s1)c1ccc(Br)o1	·	·	·	1.2	·
Cc1ccc(N2C(=O)c3ccccc3C2Nc2cccnc2)nc1 (centres undefined)	12	-3	4	1.1	-2
Cn1c(C(=O)Nc2ccccc2)cc2sccc21	·	·	·	2.2*	·
COc1nc(C)ccc1-c1noc(-c2ccncc2)n1	64*	31	-15	1.5	-1
NC(=O)c1cc(Cc2ccccc2)sc1NC(=O)c1ccco1	140*	80*	-40	1.5	-9
Cc1[nH]n(-c2ccccc2)c(=O)c1S(=O)(=O)c1ccccc1	10	7	21	1.3	·
O=C(Nc1cnc2ccccc2c1)c1cccc(-n2cnnn2)c1	56*	37	-30	1.8	-8
Cc1ccc(-c2nc(-c3cccnc3)no2)cc1	56*	11	-32	0.5	-4
CC(=O)c1ccc(NC(=O)c2noc3c2CCCCC3)cc1	32	50*	-31	1.4	-6
SMILES	SF-1 act	RORa activator	HEK293 NFkB inh	MT1-MMP txn act	Jurkat viability
O=C(OCC(=O)N1N=C(c2ccc(Cl)cc2)CC1c1ccco1)c1ccccc1O (centres undefined)	·	·	·	1.1	·
CCCC(=O)Nc1ccc(NC(=O)c2cccc(OC)c2)nc1	60*	44	-11	1.5	-4
COC(=O)C1(CC(C)C)C=CCN1C(=O)c1ccccc1 (centres undefined)	·	·	·	1	·
Cc1ccsc1C(=O)Nc1nnc(-c2ccco2)o1	4	6	1	1	89*
COC(=O)c1cc2oc(C)cc2n1CC(=O)N1CCCc2ccccc21	-16	-6	28	1.2	0
O=C(c1ccco1)N1CCN(c2ncnc3c(-c4ccccc4)nsc23)CC1	5	62*	-17	1.2	-3
Clc1ccc(-c2nnc(N3CCCC3)nn2)cc1	41	55*	-24	·	·
Cc1cccc(-n2ncc3c(NCCCO)ncnc32)c1	67*	83*	-25	1.2	-9
Cc1cc(NC(=O)c2ccc3c(c2)OCO3)no1	60*	30	-28	1	-8
Cc1cc(-c2ccccc2)nc(N2CCC(C(=O)NCc3ccccc3Cl)CC2)n1	·	·	·	1.3	·
O=C(Nc1nnc(CCc2ccccc2)s1)c1cccs1	54*	39	4	1.4	1
Cc1csc(NC(=O)c2cc3c(s2)-c2ccccc2OC3)n1	43	63*	-19	1.6	24
Cc1cccc(N(C)C(=O)c2cc3cc4ccc(C)cc4nc3o2)c1	36	23	14	1.4	10
COC(=O)CCS(=O)(=O)c1nc(-c2ccccc2)cc(C(F)(F)F)n1	·	·	·	0.9	·
CCCC(=O)Nc1ccccc1NC(=O)CN(C)S(=O)(=O)c1ccccc1	-9	0	23	1	1
CCOC(=O)C1CCN(CC(=O)Nc2c(C(=O)OC)[nH]c3ccccc23)CC1	-10	15	1	1.2	10
c1ccc2c(c1)Cc1cc(CN3CCOCC3)ccc1-2	28	68*	-20	1.3	-5
CCOC(=O)COC(=O)c1ccc(Oc2cc(C)nc(SC)n2)cc1	·	·	·	1.2	·
Cc1cc(C)n(-c2nc3ccccc3c(=O)n2OCC(=O)OCc2ccccc2)n1	-9	26	4	1.3	56*
CCCc1nnc(NC(=O)c2cccc(OC)c2)s1	37	57*	-30	1	-1
O=C(Nc1ccc2nn(-c3ccccc3)nc2c1)c1cccs1	70*	12	-15	1.8	-5
CCc1ccc2nc(NC(=O)c3cc(C)on3)sc2c1	117*	69*	-4	1.3	82*
C/C(=N\O)c1ccc2[nH]ccc2c1	17	32	·	1.4	·
COCCOC(=O)c1[nH]c2c(c1C)C(=O)CC(c1ccco1)C2 (centres undefined)	-12	7	39	0.3	92*
CS(=O)(=O)c1ccc2nc(NC(=O)CCC(=O)c3cccs3)sc2c1	-2	4	18	1.3	12
O=C(c1cc(-c2cccs2)on1)N1CCOCC1	48	51*	-20	1.3	-2
CNC(=O)CCc1nc(-c2ccc(C(C)(C)C)cc2)no1	-88	-89	70*	1.2	-5
O=C(CSc1nnnn1-c1cccc2c1CCCC2)N1CCCCC1	·	·	·	1.1	·
